Data on 13 sequences can be found in PMC4394037 (Journal of molecular biology, 2014).

The test has as its target Bcl-xL (Homo sapiens, UniProt Q07817). It counts as binding. The conditions noted are these: global SORTCERY ranks re-indexed from 1 to 19 for the 19 chosen sequences. The method in brief: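 Incubated with Myc-tagged Bcl-xL in 50 mM Tris, 100 mM NaCl, pH 8.0, 1 mg/ml BSA for 2 h at room temperature. Stained with anti-HA/anti-Myc, then APC/PE secondaries, at 4 °C. Sorted into 12 gates and deep-sequenced (Phred >0.95). Global ranking optimised by Monte Carlo, with bootstrap uncertainty.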

Bcl-xL, sequence (Q07817 whole entry): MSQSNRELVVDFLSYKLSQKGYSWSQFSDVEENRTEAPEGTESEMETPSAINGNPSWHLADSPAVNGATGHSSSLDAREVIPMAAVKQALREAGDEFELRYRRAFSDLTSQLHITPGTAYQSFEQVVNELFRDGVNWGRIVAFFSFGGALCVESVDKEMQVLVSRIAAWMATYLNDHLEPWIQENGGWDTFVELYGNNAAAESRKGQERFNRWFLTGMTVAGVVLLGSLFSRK

With AAQELRRYGDEY, the reindexed ranking was found to be 8. For the sequence AGAQLHRFADDY, the reindexed ranking amounted to 12. FGAQLGRVASDF registered a reindexed ranking of 14.

FGAQLNRIAEDF yielded a reindexed ranking of 6. Consider IGAQFGRFADDF, for which the reindexed ranking is 5. The sequence IGAQLRRMADDV displayed a reindexed ranking of 7.

Take VAQELRRIGDEV: the reindexed ranking was 9. VAQELRRYGDEY: the reindexed ranking is 4. As for VGAQFHRFANDF, the figure is 17; as for VGAQLRRIADDV, 1; as for YAQEIGRNGDEF, 16.

In turn, YAQELQRYGDET gave a reindexed ranking of 13. On to YGAQLDRYAQDF, for which the reindexed ranking came out at 10.
